Assay outcomes from PubChem.
Most compounds without a hit are left out; they make up all but 1.7% or so of the library.
CAL PDZ FP-1: blocks peptide binding to the human CAL PDZ domain; Q9HD26; purified CAL PDZ, TMR-peptide fluorescence polarization, 1 h; inhibition, % at 24.9 µM; 0.92% of 300,000 active; AID 602252;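 active means mean inhibition of at least 30% with at least half of replicates also reaching 30%; inconclusive means no clear call, values can overlap the other calls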;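 further: 0% = DMSO neutral control and 100% = excess unlabeled competitor peptide PRC23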
C-LANA FP: blocks KSHV LANA C-terminal domain binding to DNA; MBP-C-LANA/FAM-LBS DNA binding, fluorescence polarization; inhibition, % at 9 µM; 0.078% of 340,000 active;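 active means highest replicate inhibition at or above 60% at 9 µM, even if other replicates fall short; inactive means all replicates below 60% inhibition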;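 further: 0% = neutral control wells and 100% = 4 µM acridine orange control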
Keap1-Nrf2 PPI: Keap1-Nrf2 (human) interaction inhibition; Q14145; Keap1 Kelch-Nrf2 peptide fluorescence polarization, 1536-well; inhibition, % at 9.4 µM; 0.15% of 340,000 active; in the data active means inhibition above about 12%; inconclusive means no clear call, values can overlap the other calls; inactive means below about 7.3%;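 further: human Keap1 Kelch domain with fluorescein labeled Nrf2 9mer peptide probe; 0% = neutral control wells and 100% = peptide positive control; higher means more block of Keap1 binding to Nrf2 peptide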
CAL PDZ FP-2: blocks peptide binding to human CAL PDZ domain. purified CAL PDZ, TMR-peptide fluorescence polarization, 1 h. inhibition, % at 20 µM. 0.02% of 330,000 active. AID 504414;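 active means highest replicate inhibition of at least 40%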;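 further: plate controls were DMSO neutral control wells for no effect and unlabeled competitor peptide control wells for full effect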
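Test system: purified CerCALP PDZ construct; Compound dosing: one concentration, 20 µM compound; Also added: TMR-labelled reporter peptide T*-PRC34 bound in PDZ groove; Read-out: inhibition from polarization loss; Controls: unlabelled peptide and DMSO controls; Signal: FP readout, S and P plane fluorescence; Incubation: 1 h at RT.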
APOBEC3A inh: inhibitors of human APOBEC3A DNA deaminase. P31941. inhibition, % at 20 µM. recombinant A3A, FAM/TAMRA ssDNA deamination fluorescence. 0.41% of 330,000 active;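 active means at least 40% inhibition at 20 µM here, with at most 30% in a related deaminase screen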;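 further: plate controls were A3A with DMSO for no effect and wells lacking A3A enzyme for full effect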
Target sequence (P31941 whole entry, looked up): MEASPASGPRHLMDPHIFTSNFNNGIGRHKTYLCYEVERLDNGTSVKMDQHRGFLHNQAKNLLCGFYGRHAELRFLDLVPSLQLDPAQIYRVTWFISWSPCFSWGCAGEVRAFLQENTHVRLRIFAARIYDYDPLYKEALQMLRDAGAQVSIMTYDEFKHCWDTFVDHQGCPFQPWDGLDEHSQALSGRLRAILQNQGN
APOBEC3G inh: blocks human APOBEC3G single-stranded DNA deamination | recombinant A3G, ssDNA deamination FAM/TAMRA fluorescence | inhibition, % at 20 µM | 0.28% of 330,000 active | AID 493012;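 active means inhibition of at least 40% at 20 µM, with no more than 30% in the related APOBEC3A deaminase screen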;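 further: plate controls were DMSO wells with A3G for no effect and wells lacking A3G enzyme for full effect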
Target sequence (Q9HC16 whole entry, looked up): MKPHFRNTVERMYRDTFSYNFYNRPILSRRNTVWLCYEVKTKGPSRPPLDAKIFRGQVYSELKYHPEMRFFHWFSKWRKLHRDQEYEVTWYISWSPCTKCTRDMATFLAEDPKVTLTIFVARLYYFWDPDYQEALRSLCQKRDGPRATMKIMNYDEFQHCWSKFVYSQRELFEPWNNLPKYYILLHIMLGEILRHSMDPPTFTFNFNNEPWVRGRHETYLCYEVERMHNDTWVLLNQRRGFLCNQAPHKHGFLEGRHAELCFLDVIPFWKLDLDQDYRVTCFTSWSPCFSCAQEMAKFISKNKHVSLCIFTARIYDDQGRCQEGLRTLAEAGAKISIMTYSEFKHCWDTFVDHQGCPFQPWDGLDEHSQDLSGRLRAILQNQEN
APOBEC3A confirm: APOBEC3A (human) deaminase inhibition, confirmed. shares compounds with APOBEC3A inh. recombinant A3A, ssDNA deaminase UDG fluorescence assay. inhibition, % at 20 µM. 63% of 1,400 active;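 active means inhibition reaching a set limit, 80% of the first screen's cutoff, at 20 µM in any replicate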;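 further: plate controls were DMSO wells with A3A for no effect and wells lacking A3A enzyme for full effect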
UDG A3A counter: counter-screen for APOBEC3A inhibitors: UDG; shares compounds with APOBEC3A inh; UDG counterscreen, FAM/TAMRA uracil oligo fluorescence; inhibition, % at 20 µM; 1,000 tested, under 10 active; call rule not given here
Numbers without * were called inactive; ? = inconclusive; · = no result shown.

SMILES | CAL PDZ FP-1 | C-LANA FP | Keap1-Nrf2 PPI | CAL PDZ FP-2 | APOBEC3A inh | APOBEC3G inh | APOBEC3A confirm | UDG A3A counter
Oc1cccc(O)c1O | · | · | · | · | 42* | 4 | 44* | ·
COc1ccc(S(=O)(=O)Cc2ccc(C(=O)N3CCc4ccccc4C3)o2)cc1 | 26 | 1 | -3 | -1 | 3 | -4 | · | ·
O=C1C=C(Nc2ccccc2)C(=O)c2ccccc21 | 5 | 2 | 2 | 1 | 65* | -8 | -1 | 3
Cc1ccc(OCC(=O)Nc2nnc(S(=O)(=O)N3CCC(C)CC3)s2)cc1 | -1 | -1 | -10 | -2 | 43* | 21 | 20 | ·
COc1ccccc1OCC(=O)NNC(=O)c1ccc2c(=O)n3c(nc2c1)CCC3 | -3 | 0 | -4 | -3 | 3 | 0 | · | ·
COC(=O)C1=C(C)N(Cc2ccccc2)C(=NCCc2cccnc2)N[C@H]1c1ccc(Br)cc1 | -4 | 2 | -1 | -1 | 45* | 12 | 54* | 2
O=C(C(=O)N1CCCCCC1)c1c[nH]c2ccccc12 | -1 | -2 | 1 | 0 | -4 | -4 | · | ·
CCOC(=O)C1Nc2ccc(C(=O)O)cc2C2C=CCC12 (centres undefined) | 44* | 38 | 10 | · | 81* | 27 | 89* | 1
COCCN(C(=O)COC(=O)c1ccc(Cl)nc1)c1c(N)n(Cc2ccccc2)c(=O)[nH]c1=O | -1 | -1 | 0 | -1 | 5 | -6 | · | ·
COCCCNC(=O)c1cn(CCOC)c(=O)c2c1c1ccccc1n2C | -1 | -2 | 5 | -2 | 0 | -1 | · | ·
Cc1nnc(SCC(=O)N2N=C(c3ccc(Cl)cc3)CC2c2ccco2)[nH]c1=O (centres undefined) | -5 | -1 | -5 | -4 | 50* | 13 | 10* | -2
C=CCn1c(CNC(=O)c2cccs2)nnc1SCC(=O)Nc1ccc(C(=O)O)cc1 | 1 | 1 | -4 | 0 | 48* | 6 | 4 | ·
O=C(CSC1=NCCS1)NC1CCCCC1 | -2 | 2 | -2 | 0 | 49* | 8 | 52* | 0
COc1cc([N+](=O)[O-])cc(CN2CCCCC2)c1O | -2 | 1 | -6 | -3 | 0 | -4 | · | ·
O=C1CN(C(=O)CSc2nncs2)c2ccccc2N1 | -2 | 1 | 1 | 0 | 44* | -3 | -5 | -3
CCCCCCCC[n+]1cccc2c3ccccc3ccc21 | -1 | -4 | -2 | -2 | 57* | 20 | 75* | 4
Cc1ccc(-n2ncc3c(=O)[nH]c(SCC(=O)N4CC(=O)Nc5ccccc54)nc32)cc1 | -1 | 2 | -4 | 0 | 1 | -7 | · | ·
Cc1cc(C)c(OCC(=O)OCC(=O)N2c3ccccc3CC2C)c(C)c1 (centres undefined) | -1 | 1 | 7 | -1 | 1 | -1 | · | ·
O=C(NCc1ccncc1)c1ccc(S(=O)(=O)Nc2ccccc2)cc1 | -3 | 2 | 0 | -2 | -2 | -9 | · | ·
CC1CCCC(NC(=O)COC(=O)[C@@H](NC(=O)c2ccccc2Cl)C(C)C)C1C (some centres undefined) | 1 | 1 | -2 | -1 | -2 | -5 | · | ·
COc1ccc(OC)c(NS(=O)(=O)c2cccs2)c1 | -2 | 2 | 3 | 0 | 62* | -5 | -1 | 3
CC1=NNC(=O)C1CC(=O)N/N=C/c1sccc1C (centres undefined) | · | 2 | -3 | -2 | -7 | -15 | · | ·
C[n+]1cccc(C2C(C#N)=C(N)Oc3c2ccc2ccccc32)c1 (centres undefined) | · | 1 | -3 | 0 | 41* | 15 | 31* | -1
COC(=O)[C@H]1C[C@H](C(=O)O)[C@@H](C)C1(C)C | 0 | 1 | 3 | -1 | -5 | -12 | · | ·
COc1ccccc1OC(C)C(=O)N1CCN(Cc2ccc3c(c2)OCO3)CC1 (centres undefined) | 12 | 1 | -1 | -3 | 57* | 13 | 48* | -3
SMILES | CAL PDZ FP-1 | C-LANA FP | Keap1-Nrf2 PPI | CAL PDZ FP-2 | APOBEC3A inh | APOBEC3G inh | APOBEC3A confirm | UDG A3A counter
CN(C)c1ccc(N=Nc2ccc(C(=O)O)cc2)cc1 | -8 | 13 | -5 | 1 | 64* | 25 | 54* | 1
C[n+]1ccccc1/C=C/c1cc(Br)ccc1O | 1 | 1 | -3 | 0 | 50* | 15 | 26* | -3
O=C(N/N=C/c1ccc([N+](=O)[O-])o1)C(=O)Nc1ccc(C(=O)O)cc1 | -3 | 3 | 3 | -3 | 11 | -3 | · | ·
Cc1ccc2nc(NC(=O)CSc3nc(=O)n(CCN(C)C)c4c3CCCC4)sc2c1 | · | 0 | 3 | -2 | 0 | 1 | · | ·
Clc1ccc(Sc2oc(/C=N/n3cnnc3)cc2Br)cc1 | -2 | 0 | -5 | -2 | 43* | 25 | 72* | -4
O=C(COc1cc2oc(=O)cc(-c3ccccc3)c2cc1Cl)NCc1ccccn1 | -8 | 0 | 5 | -6 | -3 | -5 | · | ·
CCN1C(=NCC2CC2)N[C@@H](c2ccccc2)C(C(=O)OC)=C1C | -6 | -4 | 1 | -1 | 46* | 12 | 80* | 4
CCCCn1c(SCC(=O)N(CC)C2CCS(=O)(=O)C2)nc2cc(S(N)(=O)=O)ccc21 (centres undefined) | -1 | 0 | -1 | -3 | -4 | -6 | · | ·
CC1(COS(N)(=O)=O)CCCCC1 | 0 | -2 | -2 | 1 | 2 | -7 | · | ·
Cn1c(=O)[nH]c(=O)c2c1nc(SCCC(=O)O)n2Cc1cccc(Br)c1 | -4 | 9 | -1 | 1 | -3 | 8 | · | ·
Cc1ccc(/C=C/S(=O)(=O)NCC(=O)OCC(=O)Nc2c(F)cccc2F)cc1 | -4 | 0 | -2 | -2 | 55* | 11 | 1 | ·
CCn1c(CNC(=O)COc2ccc(C(C)C)cc2)nnc1SCC(=O)Nc1cc(F)ccc1C | 1 | -1 | -3 | -1 | 78* | 23 | 77* | 10
CC/C(C)=N/Nc1nc(-c2cc3cccc(OC)c3oc2=O)cs1 | · | -1 | 3 | -1 | 1 | 0 | · | ·
O=C(CCNC(=O)c1ccc(Br)cc1)NCCCSc1ccccc1 | -3 | 1 | 1 | -3 | -3 | -8 | · | ·
CC(C)C(=O)N1CCN(c2ccc([N+](=O)[O-])cc2Cl)CC1 | 0 | -1 | -1 | 0 | 55* | 15 | 17* | -2
CC1=C(C(=O)OCc2ccc([N+](=O)[O-])cc2)N2C(=O)C(NC(=O)Cc3ccccc3)C2SC1 (centres undefined) | -3 | 1 | -3 | 2 | 50* | -2 | 40* | -3
